Laboratory results published in the EternaBench riboswitch data.

Test system: MS2 coat protein
Assay: apparent Kd, MS2 coat protein; higher = weaker binding; RNA-MaP array; FMN 200 µM where present
Procedure, shortened: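 Green signal was scaled to red-channel RNA signal and control-cluster median Fmax, and the apparent Kd was taken as the median of filtered per-cluster binding-curve fits. The binding series used SNAP-549-labelled MS2 coat protein from 0.7 or 1.5 nM, doubling to 3 µM, on designs transcribed by stalled E. coli RNA polymerase on Illumina sequencing-chip clusters. Each series ran without and then with constant ligand in 100 mM Tris-HCl pH 7.5, 80 mM KCl, 4 mM MgCl2, BSA, DTT, yeast tRNA and Tween-20.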

[1] = designed as: OFF switch for flavin mononucleotide, no ligand
[2] = ligand present: flavin mononucleotide, designed as: OFF switch for flavin mononucleotide
[3] = designed as: ON switch for flavin mononucleotide, no ligand
[4] = ligand present: flavin mononucleotide, designed as: ON switch for flavin mononucleotide

Sequence | apparent Kd [1] | apparent Kd [2] | apparent Kd [3] | apparent Kd [4]
UCAUUAGCGGGCGGGUCGGUUGGACAUGAGGAUCACCCAUGUAGAAGGACCGGUGGACUCCGGCGGUAGGAUAUACAUUUGGUG | 22 nM | 30.7 nM |  | 
CUGAUGUGAGGAUAUCGGGCUACAGGACUGCUGCUAGCAAACGAGAAGGCACAUGAGGAUCACCCAUGUGAGAG | 18.1 nM | 25.4 nM |  | 
CCGGAAGUACAGGAUAUCGUAACGGAAACGUUACGAGAAGGGUAUACAUGAGGAUCACCCAUGUGUCCUACCGG | 28.3 nM | 26.6 nM |  | 
UUAGUCAUGUUAGGAUAUCCGAUGCGAAGCGUUGGAGAAGGAACAUGAGGAUCACCCAUGUUCUGCGUCUGAGUACAGAUGCUA | 29.6 nM | 123 nM |  | 
GCACUGGAUGUAGGAUAUCAGGACGAUAAGUCCUGAGAAGGACAUGAGGAUCACCCAUGUAAAAUCUCACCAGUGCAUAAUAUA | 13.6 nM | 16.6 nM |  | 
GUCAUUGACAAGAAGGCAAACAUGAGGAUCACCCAUGUUCUGCAUGUAUAUUGAGGAUAUUGCCAAUGCAUGAGGAUCACCCAG | 11.7 nM | 20.2 nM |  | 
CUAAAUCAUGUAGGAUAUGCAUGGCGAAGCUACGCAGAAGGACAUGAGGAUCACCCAUGUCAGAACGUCUGCGUUCAGACGUUG | 17.7 nM | 58 nM |  | 
AGUGUCAUCGAGAAGGCCUUAACAUGAGGAUCACCCAUGUUGUAACAUGGGAGGAUAUCGAUGAUACAGCUACGUUUCGUAGCA |  |  | 412 nM | 25.5 nM
UUUUUGUGAGGAUAUCAGUAGUAAAAAAAUAAAAUUACUACUGAGAAGGCACAUGAGGAUCACCCAUGUUCCUU | 14.3 nM | 33.5 nM |  | 
AUCAGCUCGUGAGGAUAUGCGUCACUGCGUCAGCAGUGUGGUAAGAUCACAUGAGGAUCACCCAUGUAGAAGGCACGAGCUGAU | 34 nM | 455 nM |  | 
AUCGUGAGAGGAUAUACAUGAGGAUCACCCAUGUUUCGAACACCAUGCGGUCAUUUGCGUAGAAGGCUCGUGCG | 29.1 nM | 87.1 nM |  | 
CUGGUGUGAGGAUAUCAGGACACGCCCGCGGACGUGUCAAAUGAGAAGGCACAUGAGGAUCACCCAUGUGGGAC | 33.4 nM | 166 nM |  | 
ACCUUACAUGAGGAUCACCCAUGUUAGGAUAUCUCGCCUGCACAAACACAGCGCAGGCAGAGAAGGGACGCGGG | 28.2 nM | 35 nM |  | 
GAGUGGAUGAGACCGCGGGCGACAUGAGGAUCACCCAUGUUGCAGGAUAUCAGUGCGUCGGCGCCUGAGAAGGGCGACAAUCAU | 6.56 nM | 7.11 nM |  | 
UAAGAUUAUUGAGGAUAUGGUAAUUUUUAUUAACCAGAAGGCAAACUCAACAUGAGGAUCACCCAUGUAUAAAGGGUAUUAGUU | 68 nM | 63.4 nM |  | 
GGAUAGGAAAGAGGAUAUACGUGCUAGAGAUACUAGCAAAAUUUCCUCACAUGAGGAUCACCCAUGUAGAAGGCUGUCCUAUCG | 5.95 nM | 38.9 nM |  | 
UGGUACAUCGGAGGAUAUCAUGUAAAUACAUGAGGAUCACCCAUGUCGUACGAGAGUACGGAGAUUGAGAAGGCCGAUGUACCU |  |  | 25.7 nM | 15 nM
CCCUCACAUGAGGAUCACCCAUGUUAGGAUAUCUACCAGGAGCUAUGAUUAGCCCAACGGAGAAGGAACGUGCA | 17.9 nM | 17.4 nM |  | 
GAUUCGGGAGGAUAUACAUGAGGAUCACCCAUGUAUAUAUAAUAUAUUAAAUUAUCAUGUAGAAGGUUUGGGUC | 24.2 nM | 23.4 nM |  | 
CGUUGAUGAGGAUAUCGAUGUUAGUACAUGAGGAUCACCCAUGUUAUCCAAGUGUCGUUUCGAGAAGGUAUUGGAC | 216 nM | 348 nM |  | 
AGCUAGUGAGGAUAUACGAACAUGUCAAAAGACGUGAAUAAACAUGAGGAUCACCCAUGUAGAAGGCACUAGCA | 17.5 nM | 16.2 nM |  | 
GCAUGUUGGUAGGAUAUGCAGCGAAAACCGCGAGUAGAAGGAUUGACAUGAGGAUCACCCAUGUGAACCUAAGG | 27.1 nM | 59.2 nM |  | 
UUAAAUCAUGUAGGAUAUGCAUGGCGAAGCUACGCAGAAGGACAUGAGGAUCACCCAUGUUCGAGCGUCUGAGUACAGAUGCAA | 19.1 nM | 59.8 nM |  | 
GAGUCACGAAUAAUAAUAAGAUCUACAUGAGGAUCACCCAUGUAGGAUAUGCAGUGGAAUACACUGCAGAAGGACAUACGUGAC | 14 nM | 17.5 nM |  | 
AGCGUGUUAGGAUAUACACGACGCUGGGUAGCUAGCGGAGGGUAGAAGGGACAUGAGGAUCACCCAUGUUCGGG | 74.1 nM | 105 nM |  | 
AAUUUAAUACAUGAGGAUCACCCAUGUAAAUUAAUUAAGAUCAAGGAUAUCAGCUCGAUUAGAGCUGAGAAGGUGAUCACAUGU |  |  | 368 nM | 99.4 nM
AAGAGCGAUUCUCCCUUCCUACAUGAGGAUCACCCAUGUACGAGAAGGCGCCGUGUAUACAACGGUGAGGAUAUCGUACGUUAC | 5.46 nM | 10.7 nM |  | 
AUCAGCACGUGAGGAUAUGCGUCACUGCGAAAGCAGUGCGGUAAGAUCACAUGAGGAUCACCCAUGUAGAAGGCACGAGCUGAU | 20.8 nM | 54 nM |  | 

Sequence | apparent Kd [1] | apparent Kd [2] | apparent Kd [3] | apparent Kd [4]
AGAUGGCGAGGAUAUACAUGAGGAUCACCCAUGUGAGAUAAAUAAGUGAGGAAGAAAAGUAGAAGGCGCUGUCA | 81.3 nM | 387 nM |  | 
UGUUAAUAUCGAGGAUAUGUCUAGACACAUGAGGAUCACCCAUGUAUGUGUAUAGAAGGCGAUAUUAACAGCAUGUUACAUGCG |  |  | 37.2 nM | 17.4 nM
CCUGCACAUGAGGAUCACCCAUGUUAGGAUAUCUCGCCGCCUAAACGAAUGGUGGCCCAGAGAAGGAACAGGGC | 28.6 nM | 41.3 nM |  | 
GCCAUCGCGUGAGGAUAUGCUCCGGUUUCCGGAGCAGAAGGCAUGUCAUUAGACAUGAGGAUCACCCAUGUAGUUAAGAUGGCA |  |  | 562 nM | 18.2 nM
GCGUACAUAUCAGGAUAUCAUAUUAUUGUUUUACUCAGUGUAUACAUGAGGAUCACCCAUGUUCUUGAGAAGGGAUAUGUACGC | 8.22 nM | 9.91 nM |  | 
GUCAUCUCGUGAGGAUAUACAACACUGCUUCGGCAGUGUAUUAAGAUCACAUGAGGAUCACCCAUGUAGAAGGCACGAGCUGAU | 15 nM | 214 nM |  | 
GGGUAACAUGAGGAUCACCCAUGUGAGGAUAUCCUAGGGAUGGAAGCUCGGCCAACCAGGAGAAGGUACUAAAG | 73.9 nM | 131 nM |  | 
AAAAAGGCAGGAUAUACAUGAGGAUCACCCAUGUAGUUGACAAAAAAGAGUCAACAGUGUAGAAGGGCCAAAAA | 19.3 nM | 24.6 nM |  | 
UGCUGGUGACAGCAUCCAUCAAAACAUGAGGAUCACCCAUGUAGAAGGCUGUACGGUUACCGUACAGAGGAUAUACAAUGAUGA | 13.9 nM | 22.2 nM |  | 
AUCAGCUCGUCAGGAUAUACGUCACUGCGUCAGCAGUGUGGUAAGAUCACAUGAGGAUCACCCAUGUAGAAGGGACGAGCAGAU | 13.7 nM | 262 nM |  | 
UCAUUUAUCACAGGAUAUAUUAGUAUACAGUUGUUUGGCUCUUACAUAUUAAUAGAAGGGUGAAACAUGAGGAUCACCCAUGUA |  |  | 621 nM | 224 nM
GGGUACAUCGGAGGAUAUCAUGUAAAUACAUGAGGAUCACCCAUGUCGAUGGAGACAUCGGAGAUUGAGAAGGCCUAUGUACCG |  |  | 194 nM | 9.34 nM
UAGAUGGGAGGAUAUACGUAGAUGCAGAUUCGUGUGGUGCUACAUGAGGAUCACCCAUGUAGAAGGCCCGUCUU | 17 nM | 98.1 nM |  | 
UAAUCUCAGAUAGGAUAUAUAGGAUAACUUAAGACCUAACAUGAGGAUCACCCAUGUGAUUAUUCGUAGAAGGAUCAUUGAACA |  |  | 259 nM | 263 nM
AUUAAUUAAUUAAUACAUGAGGAUCACCCAUGUAAUAAGAUCUAGGAUAUCAGCUCGUUUAGAGCUGAGAAGGAGAUCACAUGU |  |  | 42.6 nM | 37.2 nM
CAGGUAGACUGAGGAUAUACAAUAAGACCUAGUCUAUCUAGGUCCCUCACAUGAGGAUCACCCAUGUAGAAGGCAGUCUGCCUG | 51.5 nM | 636 nM |  | 
UUCUUACGAGGAUAUCGAUUGUGGUACAUGAGGAUCACCCAUGUAUGUGAUAUUGUAUUUCGAGAAGGCGUUCAGU | 26.4 nM | 24.1 nM |  | 
CUGCCACAUGAGGAUCACCCAUGUGAGGAUAUGGCCUGUUUGGCGUGUGCUGGCUCUGUCAGAAGGCGCGUGGG | 24.1 nM | 33.9 nM |  | 
AUCAGCUCGUCAGGAUAUACGUCACAGCGUCAGCAGUGUGGUAAGAUCACAUGAGGAUCACCCAUGUAGAAGGGACGAGCUGAU | 16.8 nM | 223 nM |  | 
GGCUGCAAUUAUGAGGAUAUGUUCGGAUGAACAUGAGGAUCACCCAUGUGGCGAUAGCUAUCUGUGCAGAAGGUGUAGUGGUAGC |  |  | 213 nM | 61.8 nM
CAGUACUGAGGAUAUACAUGAGGAUCACCCAUGUGCUUCAGCUAGGAUACUAGCAUUAGUAGAAGGCAGUACUG | 10.9 nM | 64.1 nM |  | 
AAAAGACAUGAGGAUCACCCAUGUCAAAACGUGGGAGGAUAUGUAUGGAAACCAGACUGUACAGAAGGCCUCUGUC |  |  | 41.7 nM | 131 nM
UGCCGUUGAGGAUAUACAUUGAAUAAGAUUCAUGUAAAACUACAUGAGGAUCACCCAUGUAGAAGGCAAUGGCU | 18.3 nM | 29.6 nM |  | 
UGUAUGUAGGAGAAGGAGGACUUCAUGAGGAUCACCCAUGUGUUAGGACUUAGGAUAUUUGACGACAUGAGGAUCACCCAUGUG |  |  | 58.3 nM | 49.6 nM
UUGGACGUCGUAGGAUAUGUAGGAUAUUUCUACAUGAGGAUCACCCAUGUUGACAUGGAAGAAGGACAGAAGGACGAUGUCCAU |  |  | 123 nM | 5.64 nM
GGCCGGGCAGGAUAUACAUGAGGAUCACCCAUGUAUAUCCUUCAGCAUGGAUCCUCAUGUAGAAGGGCCCGGCC | 13.2 nM | 11.9 nM |  | 
UUUAUGUCAGGAUAUGAUUAGAUCUACUUCGGUAGAUCUAAUCAGAAGGGACAUGAGGAUCACCCAUGUUUUUU | 43.8 nM | 223 nM |  | 
